Experimental data as given in ChEMBL document CHEMBL1155008, “Brassinosteroids: synthesis and activity of some fluoro analogues” (J Med Chem, 2008).

What was measured:
BJ = assay: Cytotoxicity against human BJ cells assessed as cell survival after 72 hrs by calcein-AM assay; format: cell-based
How it was run: (§1)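 Cells grown in DMEM with 10% fetal calf serum, 4 mM glutamine, penicillin/streptomycin, 37 °C, 5% CO2. Seeded at about 1.25 × 10^5 cells/mL and stabilised 3 h. Six 4-fold dilutions added from DMSO stocks, highest usually 50 µM, DMSO ≤0.6% final. After 72 h, calcein AM for 1 h, fluorescence read. Triplicates, ≥3 repeats; IC50 from dose-response curves.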

Phaseolus vulgaris = assay: Phyto activity in Phaseolus vulgaris cv. Pinto assessed as prolongation of the second internode after 5 days by brassinolide-type activity assay; format: functional
How it was run: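 Bean seedlings germinated 2 days, grown in perlite with diluted Hoagland solution (pH 5.7) at 25-27 °C under 16/8 h light. Seven-day-old plants with 2 mm second internodes received compound in 5 µL lanolin at the bract scar; controls got lanolin alone. ≥7 plants per experiment, ≥3 repeats. Internode length measured after 5 days, difference from control.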

RPMI-8226 = assay: Cytotoxicity against human RPMI 8226 cells assessed as cell survival after 72 hrs by calcein-AM assay; format: functional, cell-based; conditions: RPMI-8226, 72 h; how it was run: as §1
CCRF-CEM = assay: Cytotoxicity against human CEM cells assessed as cell survival after 72 hrs by calcein-AM assay; format: functional, cell-based; how it was run: as §1
MCF7 = assay: Cytotoxicity against human MCF7 cells assessed as cell survival after 72 hrs by calcein-AM assay; format: functional, cell-based; conditions: MCF7, 72 h; how it was run: as §1

SMILES | IC50 (BJ) [µM] | Activity (Phaseolus vulgaris) [mm] | IC50 (RPMI-8226) [µM] | IC50 (CCRF-CEM) [µM] | IC50 (MCF7) [µM]
C[C@]12CC[C@H]3[C@@H](CC(=O)[C@@]4(F)C[C@H](O)CC[C@]34C)[C@@H]1CC[C@@H]2O | > 50 | 43.4 | > 50 | > 50 | > 50
C[C@]12CC[C@H](O)C[C@@H]1C(=O)C[C@@H]1[C@@H]2CC[C@]2(C)[C@@H](OC(=O)c3ccccc3)CC[C@@H]12 | > 50 | 3.8 | > 50 | > 50 | > 50
CC(C)[C@@H](C)[C@H](O)[C@@H](O)[C@@H](C)[C@H]1CC[C@H]2[C@@H]3CC(=O)[C@H]4C[C@H](F)CC[C@]4(C)[C@H]3CC[C@]12C | 45.9 | 13.2 | 23.5 | 13.8 | 25.7
C[C@]12CC[C@H]3[C@@H](CC(=O)[C@@]4(F)C[C@@H](O)[C@@H](O)C[C@]34C)[C@@H]1CC[C@@H]2O | > 50 | 21.8 | 45.4 | > 50 | > 50
CC(=O)O[C@H]1CC[C@H]2[C@@H]3CC(=O)[C@@]4(F)C[C@H](F)CC[C@]4(C)[C@H]3CC[C@]12C | > 50 | 19.8 | > 50 | 42.9 | > 50
C[C@]12CC[C@@H](F)C[C@@H]1C(=O)C[C@@H]1[C@@H]2CC[C@]2(C)[C@@H](OC(=O)c3ccccc3)CC[C@@H]12 | > 50 | 0.8 | > 50 | > 50 | > 50
C[C@]12CC[C@H]3[C@@H](CC(=O)[C@@]4(F)C[C@@H](O)CC[C@]34C)[C@@H]1CC[C@@H]2O | > 50 | 16.9 | > 50 | > 50 | > 50
C[C@]12CC[C@@H](F)C[C@@H]1C(=O)C[C@@H]1[C@@H]2CC[C@]2(C)C(=O)CC[C@@H]12 | > 50 | 14.9 | > 50 | > 50 | > 50
CC(C)[C@@H](C)/C=C/[C@@H](C)[C@H]1CC[C@H]2[C@@H]3CC(=O)[C@H]4C[C@@H](O)CC[C@]4(C)[C@H]3CC[C@]12C | 42 | 9.4 | 27 | 26.4 | 40.4
C[C@]12CC[C@H]3[C@@H](CC(=O)[C@@]4(F)CC=CC[C@]34C)[C@@H]1CC[C@@H]2O | > 50 | 13.6 | > 50 | > 50 | > 50
CC(=O)O[C@H]1CC[C@H]2[C@@H]3CC(=O)[C@@]4(F)C[C@@H](O)CC[C@]4(C)[C@H]3CC[C@]12C | > 50 | 17.1 | > 50 | > 50 | > 50
CC(C)[C@@H](C)/C=C/[C@@H](C)[C@H]1CC[C@H]2[C@@H]3CC(=O)[C@H]4C[C@H](F)CC[C@]4(C)[C@H]3CC[C@]12C | > 50 | 9.9 | > 50 | > 50 | > 50
C[C@]12CC[C@H]3[C@@H](CC(=O)[C@@]4(F)C[C@H](F)CC[C@]34C)[C@@H]1CC[C@@H]2O | > 50 | 18.4 | > 50 | > 50 | > 50
CC(C)[C@@H](C)[C@@H](O)[C@H](O)[C@@H](C)[C@H]1CC[C@H]2[C@@H]3CC(=O)[C@H]4C[C@H](F)CC[C@]4(C)[C@H]3CC[C@]12C | 45.9 | 13.2 | 23.5 | 13.8 | 25.7
CC[C@@H](C(C)C)[C@@H](O)[C@H](O)[C@@H](C)[C@H]1CC[C@H]2[C@@H]3CC(=O)[C@H]4C[C@H](O)[C@H](O)C[C@]4(C)[C@H]3CC[C@]12C | > 50 | – | 26 | – | > 50
C[C@]12CC[C@H]3[C@@H](CC(=O)[C@@]4(F)C[C@H](O)[C@H](O)C[C@]34C)[C@@H]1CC[C@@H]2O | > 50 | 19.5 | > 50 | > 50 | > 50
CC(=O)O[C@H]1CC[C@H]2[C@@H]3CC(=O)[C@@]4(F)C[C@H](O)[C@H](O)C[C@]4(C)[C@H]3CC[C@]12C | > 50 | 12.3 | > 50 | > 50 | > 50
CC(=O)O[C@H]1CC[C@H]2[C@@H]3CC(=O)[C@@]4(F)C[C@H](O)CC[C@]4(C)[C@H]3CC[C@]12C | > 50 | 21.4 | > 50 | > 50 | > 50
CC(=O)O[C@H]1CC[C@H]2[C@@H]3CC(=O)[C@@]4(F)C[C@@H](O)[C@@H](O)C[C@]4(C)[C@H]3CC[C@]12C | > 50 | 21.4 | > 50 | > 50 | > 50
C[C@]12CC[C@@H](F)C[C@@H]1C(=O)C[C@@H]1[C@@H]2CC[C@]2(C)[C@@H](O)CC[C@@H]12 | > 50 | 5.9 | > 50 | > 50 | > 50
CC(=O)O[C@H]1CC[C@H]2[C@@H]3CC(=O)[C@@]4(F)CC=CC[C@]4(C)[C@H]3CC[C@]12C | > 50 | 21.8 | > 50 | > 50 | > 50
